Among the data in ChEMBL document CHEMBL1144914, “Bisintercalating threading diacridines: relationships between DNA binding, cytotoxicity, and cell cycle arrest” (J Med Chem, 2003) are IC50 and Time constant values, retold here.

For test [1], the system named is CCRF-CEM. Nature of the test: Cytotoxicity in human leukemic CCRF-CEM cells. The test is classed as functional, cell-based. The procedure, abridged:
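CCRF-CEM cells in RPMI 1640 with 10% FBS, 2 mM glutamine and pen/strep at 37 °C, 5% CO2, seeded at 1 × 10^5 cells/mL. Agent from 1 mM water stock, diluted in PBS over a concentration range, 72 h exposure. Cells counted by Coulter Counter. Duplicate wells, each curve repeated at least three times. IC50 is 50% growth inhibition versus medium control, from a sigmoidal fit.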

Test [2] has as its system Nucleic Acid. Nature of the test: Dissociation time constant (Tau 1) for dissociation of compound and calf thymus DNA complex. The class given is nucleic-acid assay. The following applies: Bos taurus. The procedure, abridged: (§1)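 Sonicated calf thymus DNA–ligand complex equilibrated 1 h at room temperature in 0.1 SHE buffer (HEPES, EDTA, 0.1 M NaCl, pH 7.0), then rapidly mixed with SDS at 23 °C. Final concentrations 500 μM DNA, 50 μM ligand, 20 mM SDS. Absorbance followed at 423 nm over 420–3600 s and expressed as fraction of reaction. Multiexponential nonlinear least-squares fit; mean of five runs.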

In test [3] the test system is Nucleic Acid. Put plainly: Dissociation time constant (Tau 2) for dissociation of compound and calf thymus DNA complex. The class given is nucleic-acid assay. The note with it: Bos taurus. The method in brief: as §1
In test [4] the test system is Nucleic Acid. Nature of the test: Dissociation time constant (Tau 3) for dissociation of compound and calf thymus DNA complex. The class given is nucleic-acid assay. The note with it: Bos taurus. The method in brief: as §1

Numbered stars: 1 amine (or outer) side, 2 acyl side, 3 side chain; on linkers, the order of the positions; unused ones are H or OH. Bridge positions count the residues as written; N and C are the ends. Square brackets hold non-standard residues; d marks the D form. Peptide text beside a SMILES is read from it. I, II: the chains in the order shown. Actinocin(1to9) = Cc1c2oc3c(C)ccc(C(=O)[*:2])c3nc-2c(C(=O)[*:1])c(N)c1=O; NMeV = CN[C@H](C(=O)O)C(C)C; Sar = CNCC(=O)O

For the compound `COC(=O)[C@@H]1c2cc3c(c(O)c2[C@@H](O[C@@H]2O[C@@H](C)[C@H](OC)[C@@](C)(OC)[C@H]2OC)C[C@]1(C)O)C(=O)c1c(O)cc2c(c1C3=O)O[C@@H]1O[C@@]2(C)[C@H](O)[C@@H](N(C)C)[C@@H]1O` [NOGALAMYCIN], the midpoint of inhibition in test [1], the IC50, lay at 59 nM. As to `Cc1c2oc3c(C)ccc(C(=O)N[C@@H]4C(=O)N[C@H](C(C)C)C(=O)N5CCC[C@H]5C(=O)N(C)CC(=O)N(C)[C@@H](C(C)C)C(=O)O[C@@H]4C)c3nc-2c(C(=O)N[C@@H]2C(=O)N[C@H](C(C)C)C(=O)N3CCC[C@H]3C(=O)N(C)CC(=O)N(C)[C@@H](C(C)C)C(=O)O[C@@H]2C)c(N)c1=O` [DACTINOMYCIN] (I: T[dV]P[Sar][NMeV] / II: T[dV]P[Sar][NMeV]; ester I:1-I:C, II:1-II:C; linker I:N-II:N via Actinocin(1to9)), the IC50 in test [1] came out at 1.6 nM. In addition, the Time constant in test [2] is 19 s; in test [3] it was 68 s; in test [4], 790 s. `CN(C)CCNC(=O)c1cccc2c(NCCCCCCNc3c4ccccc4nc4c(C(=O)NCCN(C)C)cccc34)c3ccccc3nc12` displayed an IC50 in test [1] of 87 nM. Still for that read-out and setting: the same measure for `COc1cc(NS(C)(=O)=O)ccc1Nc1c2ccccc2nc2c(C(N)=O)cccc12`: 120 nM; for `O=C1c2c(O)ccc(O)c2C(=O)c2c(NCCNCCO)ccc(NCCNCCO)c21` [MITOXANTRONE]: 3.6 nM; for `O=C(NCCN1CCOCC1)c1cccc2c(NCCCCCCNc3c4ccccc4nc4c(C(=O)NCCN5CCOCC5)cccc34)c3ccccc3nc12`: 710 nM. For `O=C(NCCN1CCOCC1)c1cccc2c(NCCCNCCCNc3c4ccccc4nc4c(C(=O)NCCN5CCOCC5)cccc34)c3ccccc3nc12`, in test [1], it took 47 nM to reach half-maximal inhibition (IC50). The Time constant in test [2] was 5 s; in test [3] it was 30 s; in test [4] it was 88 s. In test [1], `O=C(NCCN1CCOCC1)c1cccc2c(NCCNCCNCCNc3c4ccccc4nc4c(C(=O)NCCN5CCOCC5)cccc34)c3ccccc3nc12` showed an IC50 of 710 nM.

The compound `CN(C)CCNC(=O)c1cccc2c(NCCN3CCN(CCNc4c5ccccc5nc5c(C(=O)NCCN(C)C)cccc45)CC3)c3ccccc3nc12` gave a half-inhibitory concentration (IC50) in test [1] of 63 nM. The Time constant in test [2] stood at 7 s; in test [3], 22 s; in test [4], 220 s. `CN(C)CCNC(=O)c1cccc2c(NCCCNCCCNc3c4ccccc4nc4c(C(=O)NCCN(C)C)cccc34)c3ccccc3nc12` came in with an IC50 in test [1] of 50 nM. In addition, the figures for the Time constant in test [2], in test [3] and in test [4] were 6 s, 32 s and 130 s, respectively. The matching figures for `CN(C)CCNC(=O)c1cccc2c(NCCNCCNCCNc3c4ccccc4nc4c(C(=O)NCCN(C)C)cccc34)c3ccccc3nc12`: 590 nM, 6 s, 33 s and 180 s. In test [1], `COc1cc(NS(C)(=O)=O)ccc1Nc1c2ccccc2nc2ccccc12` [AMSACRINE] displayed an IC50 of 130 nM. Regarding `COC1C(O)CC(OC2CC(Oc3cc4cc5c(c(O)c4c(O)c3C)C(=O)[C@@H](OC3CC(OC4CC(OC6CC(C)(O)C(OC(C)=O)C(C)O6)C(O)C(C)O4)C(O)C(C)O3)[C@H]([C@H](OC)C(=O)[C@@H](O)[C@@H](C)O)C5)OC(C)C2OC(C)=O)OC1C` (stereo partly drawn) [CHROMOMYCIN], the midpoint of inhibition in test [1], the IC50, lay at 3.5 nM. `CN(C)CCNC(=O)c1cccc2c(NCCCCCCCCNc3c4ccccc4nc4c(C(=O)NCCN(C)C)cccc34)c3ccccc3nc12` showed an IC50 in test [1] of 35 nM. Also, the Time constant was determined as 5 s in test [2], 17 s in test [3] and 53 s in test [4]. Turning to `O=C(NCCN1CCOCC1)c1cccc2c(NCCCCNCCCNc3c4ccccc4nc4c(C(=O)NCCN5CCOCC5)cccc34)c3ccccc3nc12`, the IC50 in test [1] came to 75 nM. Same read-out and setting: the same measure for `CN(C)CCNC(=O)c1cccc2c(NCCCCNCCCNc3c4ccccc4nc4c(C(=O)NCCN(C)C)cccc34)c3ccccc3nc12`: 250 nM; for `O=C(NCCN1CCOCC1)c1cccc2c(NCCCCCCCCNc3c4ccccc4nc4c(C(=O)NCCN5CCOCC5)cccc34)c3ccccc3nc12`: 810 nM. Still for that read-out and setting: the value for `O=C(NCCN1CCOCC1)c1cccc2c(NCCN3CCN(CCNc4c5ccccc5nc5c(C(=O)NCCN6CCOCC6)cccc45)CC3)c3ccccc3nc12` was 290 nM; that for `CC[C@@]1(O)C(=O)OCc2c1cc1n(c2=O)Cc2cc3ccccc3nc2-1` [CAMPTOTHECIN] was 5.3 nM; that for `CS[C@H]1SC[C@H]2C(=O)N(C)[C@@H](C(C)C)C(=O)OC[C@@H](NC(=O)c3cnc4ccccc4n3)C(=O)N[C@@H](C)C(=O)N(C)[C@@H]1C(=O)N(C)[C@@H](C(C)C)C(=O)OC[C@@H](NC(=O)c1cnc3ccccc3n1)C(=O)N[C@@H](C)C(=O)N2C` [ECHINOMYCIN] was 0.5 nM.
